TAAR1 ag: agonists of human TAAR1. activation, % at 3 µM. CHO RD-HGA16 TAAR1, Fluo-8 calcium fluorescence; vehicle wells 0%, saturating PEA agonist 100%. Q96RJ0. actives 0.99% (n = 360,000);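 active = activation above the mean activation of all test compounds in the run plus 3 SD, cut at about 38% in these data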
Target sequence (Q96RJ0 whole entry, looked up): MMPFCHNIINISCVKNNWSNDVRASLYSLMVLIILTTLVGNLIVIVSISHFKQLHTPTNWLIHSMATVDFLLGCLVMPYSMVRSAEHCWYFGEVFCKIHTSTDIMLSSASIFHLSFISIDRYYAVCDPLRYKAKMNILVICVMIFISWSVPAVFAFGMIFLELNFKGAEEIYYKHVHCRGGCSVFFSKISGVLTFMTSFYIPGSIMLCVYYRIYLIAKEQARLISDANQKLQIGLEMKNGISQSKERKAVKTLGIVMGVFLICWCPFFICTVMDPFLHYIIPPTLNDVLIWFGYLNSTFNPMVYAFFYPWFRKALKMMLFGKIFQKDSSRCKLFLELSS
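System: CHO RD-HGA16 cells carrying human TAAR1 plus Gα16; Incubation: 17-24 h seeding, 75 min 37 °C dye, 30 min RT; Measured by: Fluo-8 fluorescence, 5 s baseline then 140 s kinetic read; Control set: DMSO and PEA EC100; Replication: single well for each compound.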
TAAR1 antag: antagonists of human TAAR1. Q96RJ0. actives 1.5% (n = 360,000). inhibition, % at 3 µM. CHO RD-HGA16 TAAR1, Fluo-8 calcium fluorescence, antagonist;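 active = inhibition above a per-plate cutoff, the mean inhibition of test compounds on that plate plus 3 SD, cut at about 49% in these data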;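 note: 0% = DMSO plus EC80 beta-PEA response and 100% = DMSO alone without agonist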
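Test system: RD-HGA16 CHO cells with stable hTAAR1 and Gα16 / Probe or stimulus: EC80 β-phenethylamine stimulus / Times: seeding 17-24 h prior, 75-min 37 °C, 30-min RT dye loading / Detection: Fluo-8 calcium-sensitive fluorescence / Read-out basis: % inhibition scaled between DMSO and EC80 PEA controls / Repeats: singlicate, one well per test compound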
OX1R antag-1: human HCRTR1 antagonism; AID 434989; CHO/OX1R cells, Fluo-8 calcium fluorescence, orexin A; actives 0.43% (n = 330,000); inhibition, % at 5 µM;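 active = inhibition above its plate's threshold, mean inhibition of all tested compounds on the plate plus 3 SD, cut at about 37% in these data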;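 note: 0% = orexin A challenge wells and 100% = SB-334867-A antagonist wells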
OX1R antag-2: blocks the human orexin 1 receptor | O43613 | OX1R-expressing cells, FRET antagonist read-out | inhibition, % at 6.6 µM | actives 1.8% (n = 330,000) | AID 485270; in the data active = inhibition mostly above about 38%, no sharp cut-off; inactive = mostly below about 40%;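 note: 0% = agonist challenge alone and 100% = reference antagonist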
CHO parental Ca: signal in parental CHO cells, OX1R antagonist counter-screen. actives 0.63% (n = 330,000). parental CHO-K1, ATP-induced calcium, Fluo-8 fluorescence. inhibition, % at 5.6 µM;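 active = inhibition above that plate's mean sample inhibition plus 3 SD, cut at about 26% in these data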;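 note: 0% = ATP-challenged DMSO wells and 100% = DMSO wells without ATP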
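Assay system: parental CHO cells; Read-out basis: percent inhibition of ATP-evoked calcium rise, normalized to controls; Benchmarks: ATP and no-ATP DMSO wells; Compound dosing: single nominal dose of 5.6 µM per compound; Signal: Fluo-8 calcium dye fluorescence; Also added: ATP as calcium-mobilizing challenge; Repeats: singlicate.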
GPR7 antagonist: human neuropeptides B/W receptor 1 antagonism. AID 1861. inhibition, % at 4.4 µM. actives 1.1% (n = 290,000). GPR7-expressing cells, fluorescence antagonist assay; in the data active = inhibition above about 16%, passing the limit was not always enough;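 note: cells stimulated with the agonist NPW; 0% = agonist with vehicle and 100% = vehicle without agonist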
Active calls of the source: *; nt = no result given. In the library only some 4.6% were active in any assay of this set; here they are far more common.

SMILES | TAAR1 ag | TAAR1 antag | OX1R antag-1 | OX1R antag-2 | CHO parental Ca | GPR7 antagonist
COc1cc(NC(=O)c2cc(-c3cccc(O)c3)on2)cc(OC)c1OC | 10 | 42 | -14 | 38* | -4 | -1
COc1ccc(/C=N/n2c(=O)[nH]c3c([nH]c4ccc(Cl)cc43)c2=O)cc1CN1CCCCC1 | 0 | -11 | -17 | 8 | -3 | -6
O=C(O)C1C2C=CC3(CN(Cc4ccncc4)C(=O)C13)O2 (stereo not drawn) | 2 | -15 | -19 | 31 | -7 | 7
COc1cc(CNCCCN2CCOCC2)cc(Br)c1OCc1ccc(Cl)cc1 | 13 | 2 | 0 | 6 | -3 | 59*
CCOCCCn1c(=N)c(C(=O)NCCN2CCOCC2)cc2c(=O)n3cccc(C)c3nc21 | 2 | 8 | -18 | 57* | -6 | -3
COC(=O)COc1ccc(NS(=O)(=O)c2cccc([N+](=O)[O-])c2)cc1 | 6 | 11 | 2 | 27 | -10 | -13
O=C(Nc1nc(-c2ccccc2Cl)cs1)c1cccnc1 | 41* | 8 | -14 | 15 | -15 | -5
CC1(C)CC(N=C2C([N+](=O)[O-])=CC=C3C2=NC2(CCCCC2)N3O)CC(C)(C)N1 | 3 | -11 | -2 | 74* | 8 | 0
CCC(C)Oc1ccc(C(=O)Nc2ccc(CN3CCOCC3)cc2)cc1 (stereo not drawn) | 8 | 7 | nt | nt | nt | -10
O=C(Nc1ccc2nc(-c3cccs3)c(-c3cccs3)nc2c1)NC1CC1 | 36 | 32 | -7 | 58* | 4 | 4
CCOc1ccc(Nc2ccc(C(=O)O)cc2[N+](=O)[O-])cc1 | -1 | -31 | -18 | 35 | 1 | 5
Cc1cc(C)nc(-n2nc(C)cc2NC(=O)CN2CCc3ccccc3C2)n1 | 43* | 0 | -28 | 12 | -30 | -3
CCOC(=O)N1CCN(C(=O)c2cn(-c3ccc(C)c(C)c3)c(=O)c3ccccc23)CC1 | 17 | -2 | nt | nt | nt | 75*
c1ccc2c(c1)oc1c(N3CCOCC3)ncnc12 | 21 | 0 | -5 | 28 | -3 | -8
Cc1ccc2nsnc2c1S(=O)(=O)N1CCN(C(=O)C2CCCO2)CC1 (stereo not drawn) | 4 | -3 | -12 | 69* | -19 | 7
COc1ccccc1C=NN=C(NN=Cc1ccccc1OC)NN=Cc1ccccc1OC | 16 | 52* | nt | nt | nt | nt
O=C(NNc1ccc(O)cc1)c1ccc(Br)cc1 | -1 | 8 | 2 | 13 | -5 | 9
COc1ccccc1-c1nnc(NC(=O)c2ccc(S(=O)(=O)N(C)C)cc2)o1 | 10 | -10 | -2 | 1 | -3 | 14
CCOc1ccc(C(=O)/C=C/c2cn(CN3CCN(C)CC3)c3ccccc23)cc1 | 8 | 10 | 14 | 57* | -23 | 10
COc1ccc(OCC(O)CNCCOc2ccccc2OC)c(C(C)(C)C)c1 (stereo not drawn) | 50* | 12 | -12 | 2 | -2 | 22
Cc1cccc(NC(=O)CN(C)C(=O)C2CCCC2)c1C | 3 | -5 | 3 | -1 | -4 | nt
COc1cc(/C=N/NC(=O)c2ccc(F)cc2)ccc1OC(=O)c1ccco1 | 3 | 2 | -15 | 5 | -14 | 5
O=S(=O)(NCc1ccccc1)c1cccc2nsnc12 | 0 | 3 | -14 | 42 | -26 | 0
CCCCN(CCCC)CC(O)COc1ccccc1C(=O)Nc1ccccc1 (stereo not drawn) | 0 | -21 | -24 | 22 | -15 | 20*
COC(=O)c1sc(-c2ccc(C(C)(C)C)cc2)cc1NC(=O)CCC(=O)O | 11 | 51* | 31 | 19 | 31 | -7
Cc1sc(N)nc1-c1ccc(Oc2ccccc2)cc1 | 8 | 4 | 5 | 29 | 5 | 3
CCOc1ncccc1C(=O)Nc1nnc(C)s1 | 1 | -8 | 1 | 15 | -13 | -5

Screening data deposited in PubChem by The Scripps Research Institute Molecular Screening Center.
